Compound activity (PubChem BioAssay)
PP5 inh: PP5 phosphatase inhibitors, primary screen, biochemical, fluorescence. actives 0.18% (n = 320,000). inhibition, % at 6.7 µM. purified PP5c, OMFP substrate fluorescence. AID 1987, 2009;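 active = inhibition above the campaign's mean inhibition across all tested compounds plus 3 SD, cut at about 9.5% in these data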
Apaf1 inhib: inhibitors of human Apaf-1 apoptosome, primary screen, biochemical, DEVD-Rh110 fluorescence, uHTS. Apoptotic protease-activating factor 1 (Homo sapiens), O14727. reconstituted apoptosome caspase-3 activity. inhibition, % at 20 µM. actives 0.71% (n = 330,000). AID 489030, 2010; active = inhibition of at least 40% at 20 µM
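System: Apoptosome proteins | Medium: Hepes pH 7.5 with detergent and BSA | Also added: Cytochrome c trigger plus (Z-DEVD)2-Rh110 caspase-3 substrate | Incubation: 30 min compound preincubation, 50 min activation, room temperature | Detection: Rhodamine 110 fluorescence at Ex 480/Em 540 nm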
PP1 counter: PP1-alpha phosphatase inhibitors, primary screen, counter-screen for PP5 inhibitor project, biochemical, fluorescence, OMFP substrate, single point | inhibition, % at 6.7 µM | Serine/threonine-protein phosphatase PP1-alpha catalytic subunit (Homo sapiens), P62136 | purified PP1alpha | actives 0.9% (n = 320,000);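 active = inhibition above the mean inhibition of all tested compounds plus 3 SD, computed separately for each screening campaign, cut at about 15% in these data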
TDP2 absorb: human TDP2 enzyme inhibitors, primary screen, biochemical, epi absorbance, recombinant enzyme. Tyrosyl-DNA phosphodiesterase 2 (Homo sapiens), O95551. T5PNP hydrolysis, p-nitrophenol absorbance 415 nm. inhibition, % at 12.8 µM. actives 0.34% (n = 370,000). AID 720702, 2013;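 active = inhibition above the mean of all tested compounds plus 3 SD, set per campaign, cut at about 25% in these data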
Target sequence (O95551 whole entry, looked up): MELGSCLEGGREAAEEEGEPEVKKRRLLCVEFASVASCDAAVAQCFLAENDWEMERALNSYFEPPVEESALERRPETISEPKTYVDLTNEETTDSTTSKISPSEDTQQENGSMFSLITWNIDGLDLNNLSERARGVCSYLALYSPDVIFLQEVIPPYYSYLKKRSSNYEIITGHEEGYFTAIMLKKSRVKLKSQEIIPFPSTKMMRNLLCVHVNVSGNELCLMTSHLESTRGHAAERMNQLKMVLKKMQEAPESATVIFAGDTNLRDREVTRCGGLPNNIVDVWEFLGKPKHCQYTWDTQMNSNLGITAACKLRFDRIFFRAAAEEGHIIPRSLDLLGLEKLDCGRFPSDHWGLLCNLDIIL
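Evaluation: % inhibition relative to enzyme-containing and enzyme-free wells. Material: recombinant human TDP2. Benchmarks: enzyme-free and DMSO wells. Timing: enzyme reaction with compound for 2 h at 37 °C. Compound dosing: 12.8 µM only. Measured by: p-Nitrophenol epi absorbance. Reagent: T5PNP substrate at 5 mM, a TopII-DNA adduct mimic. Replication: single well per compound.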
GSTO1 counter: inhibitors of recombinant GSTO1, primary screen, counter-screen for RBBP9 inhibitor project, biochemical, fluorescence polarization; Glutathione S-transferase omega-1 (Homo sapiens), P78417; activity-based probe fluorescence polarization; inhibition, % at 5.96 µM; actives 1.1% (n = 300,000); AID 1974, 2009;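 active = inhibition above the campaign mean inhibition plus 3 SD, cut at about 35% in these data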
Target sequence (P78417 whole entry, looked up): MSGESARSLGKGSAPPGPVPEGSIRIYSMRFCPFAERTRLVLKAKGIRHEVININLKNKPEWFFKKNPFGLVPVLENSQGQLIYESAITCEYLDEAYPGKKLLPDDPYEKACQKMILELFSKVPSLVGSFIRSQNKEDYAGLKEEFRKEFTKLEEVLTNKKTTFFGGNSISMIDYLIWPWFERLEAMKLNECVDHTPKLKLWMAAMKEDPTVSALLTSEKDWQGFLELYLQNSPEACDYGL
PP1 inh confirm: PP1 phosphatase inhibitors, confirmation, biochemical, fluorescence, OMFP substrate, triplicate; inhibition, % at 6.7 µM; shares compounds with PP1 counter; purified PP1alpha; AID 2358, 2010; actives 52% (n = 1,900);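 active = mean PP1 inhibition above a set limit taken from the earlier primary screen, cut at about 15% in these data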
PP5 inh counter: PP5 phosphatase inhibition by PP1 hits, confirmation, counter-screen for PP1 inhibitor project, biochemical, fluorescence, triplicate; shares compounds with PP1 counter; purified PP5c, OMFP fluorescence; inhibition, % at 6.7 µM; actives 4% (n = 1,900);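 active = mean PP5 inhibition over triplicate wells above about 9.5% taken from the earlier PP1 screen, limit read from the data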
Hits are given with their value; n = inactive; x = not tested or not shown. Most compounds without a hit are left out; they make up all but 2.1% or so of the library.

SMILES | PP5 inh | Apaf1 inhib | PP1 counter | TDP2 absorb | GSTO1 counter | PP1 inh confirm | PP5 inh counter
O=Cc1cn(-c2ccccc2)nc1-c1cc2c(ccc3ccccc32)oc1=O | n | n | n | n | n | x | x
Cc1ccc(/C=N/Nc2ccnc3cc(Cl)ccc23)c(C)c1 | n | n | 33 | n | n | n | n
Fc1ccccc1-c1ccc(/C=N/Nc2nc3ccccc3[nH]2)o1 | n | n | 17.8 | n | n | 17.8 | n
CC(CCN1CCC(C(O)(c2ccccc2)c2ccccc2)CC1)Oc1ccc(C#N)cc1F (centres undefined) | x | x | x | n | x | x | x
COc1ccc(C)cc1N=Nc1ccc(O)c2ncccc12 | x | x | x | n | x | x | x
O=C(N1CCC(n2nc(-c3ccccc3)oc2=O)CC1)C1(c2ccccc2)CCCC1 | x | x | x | n | x | x | x
CCOC(=O)c1csc(N/N=C2\CCc3ccccc32)n1 | n | n | 19 | n | n | 17 | n
Cc1[nH]n(-c2ccccc2)c(=O)c1C(=O)c1ccc([N+](=O)[O-])cc1 | n | n | n | n | n | x | x
Cc1ccc(N2CCN(/N=C\c3cccnc3)CC2)cc1 | x | x | x | n | x | x | x
Cc1ccc(-n2c(C)cc(-c3csc(N)n3)c2C)cc1 | n | n | 19.4 | n | n | n | n
O=C(CN1C(=O)c2ccccc2C1=O)c1ccccc1 | n | n | n | n | n | x | x
Cc1ccc(C2C(/C=C3/SC(=S)NC3=O)=C(c3cccs3)Oc3ccccc32)cc1 (centres undefined) | n | n | 31 | n | n | 22 | n
COc1ccc(-c2cc(C(=O)NCCN3CCOCC3)no2)cc1OC | n | n | 32.0 | n | n | n | n
CCC(=O)N1C(C(=O)N2CCCC2)CSC1c1ccc(OC)cc1 (centres undefined) | n | n | n | n | n | x | x
CCCCOCCCNC(=O)C[C@H]1C[C@@]2(C(=O)OC)C(=C[C@H](C(C)(C)C)O[C@@H]2C)N(CCC2=CCCCC2)C1=O | x | x | x | n | x | x | x
CC(C)C[C@H]1CNC(=S)N1C[C@H]1CCCN1C[C@H](Cc1ccc(O)cc1)N1C[C@H](Cc2ccc(O)cc2)N(CCc2ccccc2)C1=S | x | x | x | n | x | x | x
Nc1ccc2c(c1)C/C(=C/c1ccco1)C2=O | n | n | 51 | n | n | n | n
Cc1nnc(NC(=O)c2ccc(S(=O)(=O)N(C)Cc3ccccc3)cc2)o1 | n | n | 38 | x | n | 30 | n
Cc1ccccc1C(=O)N1CCc2cc(-c3nc(NC(=O)Cc4ccc5c(c4)OCO5)sc3C)ccc21 | n | n | 19 | x | n | 19 | n
O=c1cc(-c2ccc([N+](=O)[O-])cc2)nc2cc(-c3ccc(F)cc3)[nH]n12 | n | n | 35 | n | n | 34 | n
CCCOc1ccc(-c2c(C(=O)N/N=C/c3cccnc3)nnn2-c2nonc2N)cc1 | n | n | 27 | n | n | 21 | n
Cc1ccccc1N=Nc1ccc(O)c2ncccc12 | n | x | n | n | n | x | x
CCc1nc2ccc(C(=O)NCc3ccccc3OC)cn2c1N(CC)Cc1cccc(Br)c1 | x | x | x | n | x | x | x
CCOC(=O)c1sc2nc3c(SCC(=O)O)cc(C(=O)c4ccccc4O)cn3c(=O)c2c1C | n | n | n | n | n | x | x
CCCCNC(=O)C(c1ccc(OCC(=O)OC)c(C(=O)OC)c1)N(CCOC)C(=O)CCCCCN1C(=O)NC(c2ccc(-c3ccccc3)cc2)C(C(=O)OCc2ccccc2)=C1C (centres undefined) | n | n | 34.7 | n | n | 35.1 | n
SMILES | PP5 inh | Apaf1 inhib | PP1 counter | TDP2 absorb | GSTO1 counter | PP1 inh confirm | PP5 inh counter
O=C(O)CSc1cc(C(=O)c2ccccc2O)cn2c(=O)c3c(-c4ccccc4)csc3nc12 | n | n | 19.6 | n | n | 16.0 | n
CN(C)CCCN=Cc1c(-c2ccccc2)[nH]n(-c2nc3ccccc3s2)c1=O | n | n | 26 | n | n | n | n
N=c1c(C(=O)NCc2ccco2)cc2c(=O)n3ccccc3nc2n1Cc1ccc(Cl)cc1 | n | n | 17.9 | n | n | n | n
CCCCn1c(SCC(=O)NCc2ccco2)nc2ccccc2c1=O | n | n | n | n | n | x | x
COc1cc([N+](=O)[O-])cc(/C=N/NC(=O)c2cc(-c3ccccc3)nc3ccccc23)c1O | n | n | 40 | n | n | 40 | n
O=c1cc(-c2ccccc2)cc(-c2ccccc2)n1O | n | n | 20.0 | n | n | n | n
CSc1nc(N(C)CCO)c2sc3nc(-c4ccco4)c4c(c3c2n1)CCC4 | n | n | 30 | x | n | 31 | n
O=C(CSc1nc(O)cc(=O)[nH]1)N1CCCc2ccccc21 | n | n | n | n | n | x | x
CC(C)CN1C(=O)C[C@]2(C(=O)N(C)c3ccc(NC(=O)C(C)(C)C)cc32)C1c1ccccc1 (some centres undefined) | x | x | x | n | x | x | x
CCOC(=O)c1sc(Nc2ccc(OCC)cc2)nc1C | n | n | n | n | n | x | x
CN(CCOC(=O)CC1C=CCC1)C1CN(Cc2cn(Cc3ccccc3Cl)nn2)S(=O)(=O)C1 (centres undefined) | x | x | x | n | x | x | x
COC(=O)C1=C(C)N(CC(C)C)C(=S)NC1c1cccc(F)c1 (centres undefined) | x | x | x | n | x | x | x
CCCCCCCCN1C(=O)[C@@H](CC(=O)NCCC(C)C)C[C@@]2(C(=O)OC)C1=C[C@H](C1CCCC1)O[C@@H]2C | x | x | x | n | x | x | x
O=C(O)c1cc(-c2ccc(Cl)cc2)n(-c2ccc(Cl)cc2)n1 | n | n | 43 | n | n | 45 | n
CCCCCCSc1cccc(-c2nc3ccc(C)cn3c2NCc2ccccc2)c1 | n | n | n | n | n | x | x
CCN(CC)S(=O)(=O)c1cccc(N=NC2=C(O)CCCC2=O)c1 | n | n | 56.8 | n | n | n | n
N#Cc1cccc(NC(=O)CNc2cccc(S(=O)(=O)N3CCCC3)c2)c1 | n | n | 21.0 | n | n | n | n
Cc1ccc(S(=O)(=O)n2ccc3c(OCCOCCNCc4ccc(F)cc4)cccc32)cc1 | n | n | 18 | n | n | n | n
CCC1=NN=C(c2ccc(F)cc2)C(c2c[nH]c3ccccc23)N1O (centres undefined) | n | n | 21.7 | n | n | n | n
O=C1CSc2ccc(C(=O)N3CCCC(C(=O)N4CCCC4)C3)cc2N1 (centres undefined) | x | x | x | n | x | x | x
CCOc1cc(CNCc2ccccc2)ccc1OCc1ccc(Cl)cc1 | n | n | n | n | n | x | x
N/C(=N\OC(=O)c1cnn(-c2ccccc2)c1C(F)(F)F)c1cc(C(F)(F)F)cc(C(F)(F)F)c1 | n | n | n | n | n | x | x
CC(=O)CC[C@H]1CC[C@]2(CCCN(C(=O)C3CCCC3)C2)O1 | x | x | x | n | x | x | x
COCCN1Cc2cc(C(=O)OC)c3c(c2C1=O)c1cc(OC)ccc1n3S(=O)(=O)c1ccc(F)cc1 | x | x | x | n | x | x | x
